According to ChEMBL document CHEMBL4765352, “Discovery of AdipoRon analogues as novel AMPK activators without inhibiting mitochondrial complex I” (Eur J Med Chem, 2020):
Calls of active or inactive are those of the source. The rule behind the calls is not given here.

Tests used:
[1] = Induction of glucose consumption in mouse C2C12 cells at 10 uM measured after 12 hrs by glucose oxidase method (reference value: 100 %); assay type: functional
Outline: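 Differentiated C2C12 myotubes were switched to DMEM containing 2.75 g/L glucose and treated for 12 h at 37 °C, with cell-free blank wells as reference. Glucose left in the medium was measured by the GOD-POD method at 570 nm. Consumption was derived by subtraction and expressed as percentage of the DMSO group.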

C2C12 [2] = assay: Activation of AMPK in mouse C2C12 cells assessed as increase in ACC phosphorylation at 10 uM by Western blotting analysis; assay type: cell-based; conditions: filed as activator, time 0.5-24 hrs, TDE = time-dependent effect
Outline: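 C2C12 myoblasts differentiated in DMEM with 2% horse serum for 5-7 days until myotubes formed. Treated for 2 h, either at 10 μM or across a concentration range, or at 10 μM over a time course. RIPA lysates (~30 µg protein) blotted for p-AMPK/AMPK and p-ACC/ACC, detected by ECL. The p-AMPK/AMPK ratio is expressed as fold of the DMSO vehicle.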

Homo sapiens [3] = species: Homo sapiens; assay: Activation of AMPK alpha1/beta1/gamma1 (unknown origin)
Homo sapiens [4] = species: Homo sapiens; assay: Activation of AMPK alpha2/beta2/gamma1 (unknown origin)
[5] = Inhibition of mitochondrial complex 1 in human HepG2 cells assessed as increase in ADP/ATP ratio at 10 uM; assay type: cell-based; conditions: hepg2, 10 µM
Outline: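 HepG2 cells treated with 10 μM or 0.5 μM compound, or DMSO. Cellular ADP:ATP and AMP:ATP ratios were measured. Three replicates, given as mean ± SD and compared by Student's t test.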

C2C12 [6] = assay: Activation of AMPK in mouse C2C12 cells with SiRNA-induced LKB1 knock down assessed as increase in ACC phosphorylation; assay type: cell-based
A549 [7] = assay: Activation of AMPK in human A549 cells harboring mutant LKB1; assay type: cell-based
C2C12 [8] = assay: Cytotoxicity against mouse C2C12 cells assessed as reduction in cell viability at 5 to 20 uM incubated for 24 to 72 hrs by MTT assay; assay type: cell-based; conditions: c2c12, 20 µM, dose lower 5 µM, time lower 24 hrs, dose upper 20 µM, time upper 72 hrs
Outline: (§1)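 MTT viability assay in C2C12, HepG2 and A549 cells. Exposure was 24 h or 72 h for C2C12 and 72 h for HepG2 and A549. Three replicates per group, compared with the 0 μM group by Student's t test.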

A549 [9] = assay: Cytotoxicity against human A549 cells assessed as reduction in cell viability at 5 to 20 uM incubated for 72 hrs by MTT assay; assay type: cell-based; conditions: a549, 72 h, dose 5-20 µM; outline: as §1
[10] = Metabolic stability in human liver microsomes assessed as compound remaining preincubated for 5 mins followed by NADPH addition and measured up to 45 mins by LC/MS analysis; assay type: ADME, Microsome; conditions: time 50 min, read-out: Stabilty
Outline: (§2)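 Compound was preincubated with mouse (ICR/CD-1) or human liver microsomes in potassium phosphate buffer at 37 °C for 5 min, then NADPH was added to start the reaction. Samples were quenched with acetonitrile containing tolbutamide internal standard at 0, 5, 15, 30 and 45 min. Parent compound measured by LC/MS; ketanserin served as control.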

[11] = Metabolic stability in human liver microsomes assessed as half life preincubated for 5 mins followed by NADPH addition and measured up to 45 mins by LC/MS analysis; assay type: ADME, Microsome; conditions: time 50 min; outline: as §2
[12] = Metabolic stability in human liver microsomes assessed as intrinsic clearance preincubated for 5 mins followed by NADPH addition and measured up to 45 mins by LC/MS analysis; assay type: ADME, Microsome; conditions: time 50 min, read-out: CLH
Outline: (§3)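 Compound and liver microsomes in preheated potassium phosphate buffer, held at 37 °C for 5 min. Reaction started with NADPH and stopped at 0, 5, 15, 30 and 45 min with acetonitrile containing tolbutamide internal standard. Samples centrifuged at 6000 rpm for 15 min, supernatant analysed by LC/MS. Ketanserin run as assay control. Performed by a contract lab.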

[13] = Metabolic stability in ICR/CD-1 mouse liver microsomes assessed as intrinsic clearance preincubated for 5 mins followed by NADPH addition and measured up to 45 mins by LC/MS analysis; assay type: ADME, Microsome; conditions: time 50 min, read-out: CLH; outline: as §3
Mus musculus [14] = assay: Hypoglycemic activity in 6 hrs fasted normal lean C57BL/6 mouse assessed as reduction in blood glucose level at 100 mg/kg, ig pretreated for 2 hrs followed by glucose challenge and measured up to 90 mins post glucose challenge starting from 120 mins prior to […] by IPGTT; assay type: functional, organism-based; conditions: time 210.0 min
Outline: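 C57BL/6 mice (male, 8-10 weeks, n=6 per group) fasted 6 h, then given compound or vehicle intragastrically. Two hours later, 20% glucose was injected i.p. at 2 g/kg. Tail-vein glucose read by glucometer at -120, 0, 20, 40, 60 and 90 min, and net AUC calculated. Doses were 25, 50 and 100 mg/kg.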

Mus musculus [15] = assay: Antihyperglycemic activity in db/db mouse assessed as reduction in fasting blood glucose level at 100 mg/kg, ig administered once daily for 2 to 6 weeks; assay type: functional, organism-based; conditions: time 2-6 weeks
Outline: (§4)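 db/db mice, 5 weeks old, grouped by matching baseline blood glucose and body weight. Dosed intragastrically once daily at 100 mg/kg in 0.5% methylcellulose; vehicle-treated db/db and db/m mice served as controls. Body weight and fasting blood glucose measured weekly. Serum ALT and AST measured after 10 weeks. Data given as mean ± SEM.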

[16] = Toxicity in db/db mouse assessed as effect on serum ALT level at 100 mg/kg, ig administered for 10 weeks; assay type: organism-based; conditions: in vivo, po, 1680 h; outline: as §4
[17] = Toxicity in db/db mouse assessed as effect on serum AST level at 100 mg/kg, ig administered for 10 weeks; assay type: organism-based; conditions: in vivo, po, 1680 h; outline: as §4
Mus musculus [18] = species: Mus musculus; assay: Improvement in lipid homeostasis in db/db mouse assessed as effect on serum total cholesterol level; assay type: functional, organism-based
[19] = Induction of cardiac hypertrophy in normal lean C57BL/6 mouse assessed as increase in cardiac glycogen level at 100 mg/kg, ig administered for 4 weeks by PAS staining based analysis; assay type: organism-based; conditions: in vivo, po, 672 h
Outline: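 Male C57BL/6 mice, 9 weeks old, dosed intragastrically daily for 4 weeks. After saline perfusion, organ weights and tibia length were recorded. Heart pieces were fixed in 4% paraformaldehyde, embedded in paraffin and stained with periodic acid-Schiff to show glycogen.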

[20] = Toxicity in C57BL/6 mouse assessed as change in heart weight/tibia length ratio at 50 to 200 mg/kg, ig administered for 4 weeks; assay type: organism-based; conditions: in vivo, po, 672 h, dose 50-200 mg/kg
Outline: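 Male C57BL/6 mice (6 per group) given 50, 100 or 200 mg/kg intragastrically daily for 4 weeks. Saline-perfused hearts were weighed and examined for gross morphology, with representative hearts chosen by similar body weight. Heart weight was expressed relative to body weight and to tibia length.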

Mus musculus [21] = assay: Activation of AMPK in normal lean C57BL/6 mouse assessed as increase in phosphorylated ACC level in heart tissue at 100 mg/kg, ig administered for 4 weeks by Western blot analysis; assay type: functional, organism-based
Outline: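 Male C57BL/6 mice, 9 weeks old, dosed intragastrically once daily for 4 weeks alongside vehicle controls. Heart and skeletal muscle were homogenized in RIPA buffer with protease/phosphatase inhibitors and centrifuged at 10,600 g for 20 min. About 30 µg protein was blotted for p-AMPK and p-ACC and detected by ECL.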

Structure (SMILES): CC(C)(Oc1ccc(Cl)cc1)C(=O)Nc1ccc(OCc2ccc(C#N)cc2)cc1
- Activity [1]: 151.8%
- Activity (C2C12 [2]): Tde
- Activity (Homo sapiens [3]): inactive
- Activity (Homo sapiens [4]): inactive
- inhibition (INH) [5]: Not Active
- Activity (C2C12 [6]): inactive
- Activity (A549 [7]): inactive
- Activity (C2C12 [8]): Non-Toxic
- Activity (A549 [9]): Non-Toxic
- remaining at 0.75 h [10]: 74%
- half-life [11]: 1.62 h
- CLint scaled [12]: 18 mL/min/kg
- CLint scaled [13]: 152 mL/min/kg
- Activity (Mus musculus [14]): Active
- Activity (Mus musculus [15]): Active
- Activity [16]: Non-Toxic
- Activity [17]: Non-Toxic
- Activity (Mus musculus [18]): inactive
- Activity [19]: Non-Toxic
- Activity [20]: Non-Toxic
- Activity (Mus musculus [21]): inactive
